# Source: ChEMBL document CHEMBL1121618, “Thymidine phosphorylase. Substrate specificity for 5-substituted 2'-deoxyuridines” (J Med Chem, 1980)
# Experiment: Ratio of Vmax to that of dThd (Vmax = 0.14)
# Method in brief: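 Continuous UV assay of phosphorolysis by a dThd phosphorylase preparation. Initial rates were followed at each nucleoside's Δλmax, the wavelength of maximal nucleoside/base absorbance difference determined per substrate, and converted using Δεmax. Nucleoside was varied from 60–320 μM in 0.1 M potassium phosphate (pH 6.0) with limiting enzyme at 25.0 °C. Vmax was expressed relative to dThd in the same assay.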
row,SMILES,Vmax
1,C/C=C/c1cn([C@H]2C[C@H](O)[C@@H](CO)O2)c(=O)[nH]c1=O,0.57
2,N#Cc1cn([C@H]2C[C@H](O)[C@@H](CO)O2)c(=O)[nH]c1=O,0.74
3,O=Cc1cn([C@H]2C[C@H](O)[C@@H](CO)O2)c(=O)[nH]c1=O,1.46
4,CCc1cn([C@H]2C[C@H](O)[C@@H](CO)O2)c(=O)[nH]c1=O,0.79
5,O=c1ccn([C@H]2C[C@H](O)[C@@H](CO)O2)c(=O)[nH]1,0.88
6,O=c1[nH]c(=O)n([C@H]2C[C@H](O)[C@@H](CO)O2)cc1Cl,4.2
7,C=CCc1cn([C@H]2C[C@H](O)[C@@H](CO)O2)c(=O)[nH]c1=O,0.76
8,O=c1[nH]c(=O)n([C@H]2C[C@H](O)[C@@H](CO)O2)cc1Br,3.51
9,O=c1[nH]c(=O)n([C@H]2C[C@H](O)[C@@H](CO)O2)cc1F,3.42
10,Cc1cn([C@H]2C[C@H](O)[C@@H](CO)O2)c(=O)[nH]c1=O,1
11,O=c1[nH]c(=O)n([C@H]2C[C@H](O)[C@@H](CO)O2)cc1I,3.85
12,O=c1[nH]c(=O)n([C@H]2C[C@H](O)[C@@H](CO)O2)cc1CO,0.6
13,O=c1[nH]c(=O)n([C@H]2C[C@H](O)[C@@H](CO)O2)cc1C(F)(F)F,8.53
